Test results taken from article PMC7476277 (Thorax, 2020).
pIC50: −log10 of the molar value. Entries after “also recorded” stand apart in the source; their conditions may differ.

Columns and labels:
ckit = ckit (Homo sapiens, UniProt P10721); test: rhSCF-mediated ckit phosphorylation in CBMCs; assay type: cell-based; conditions: 4 nM rhSCF, 10 min stimulation
rat bleomycin model = rat bleomycin model of lung fibrosis; assay type: in vivo; conditions: 60 mg/kg daily oral
How it was run: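 Male CD rats, 6–8 weeks old, given intratracheal bleomycin sulphate 0.9 U/kg or saline 1 mL/kg under isoflurane on day 0. Test compound 60 mg/kg, or water vehicle, by daily oral gavage on days 0–13. Day 14: Giemsa-stained lung sections counted for MCs per lung area. H&E and Masson's trichrome images analysed for parenchymal tissue density (HDFm). Collagen proportion by trichrome image analysis, 5 sections/animal. n=5–9/group; Kruskal-Wallis.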

[1] = tested on: CBMCs co-cultured with NHLFs; test: CBMC:NHLF co-culture, fibroblast-mediated MC survival and fibroblast numbers; assay type: cell-based, human; conditions: 10 nM, day 14
How it was run: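 CBMCs and normal human lung fibroblasts were cultured alone or co-cultured at 1:1 for up to 21 days. Media lacked SCF and IL-6 and held test compound, DMSO vehicle, anti-SCF (67 nM) or goat IgG isotype (67 nM). At each time point, viability dye plus anti-ckit APC staining; viable ckit+ (MC) and ckit− (fibroblast) cells counted in a fixed volume by flow cytometry. Day-14 % inhibition vs isotype/vehicle; 3 experiments, 2 MC donors.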

[2] = read-out: maximum plasma concentration achieved at steady state (cmax); 150 mg twice daily dosing; cited from earlier work
CCL2 release from CBMCs = test: rhSCF-induced CCL2 release from MCs; assay type: cell-based; conditions: Homo sapiens, 72 h, read-out: IC50, inhibition of CCL2 release
How it was run: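 CBMCs stimulated 3 days with 4 nM rhSCF together with test compound, DMSO vehicle, anti-SCF pAb (positive control) or goat IgG isotype. CCL2 in culture supernatants quantified by MesoScale Discovery electrochemiluminescence. Mean (SE) of 3 separate experiments.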

[3] = tested on: cord blood-derived mast cells (CBMCs); test: recombinant SCF-mediated CBMC survival; assay type: cell-based, human; conditions: 4 nM rhSCF, 7 days
How it was run: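 Cord blood–derived MCs, differentiated from CD133+ precursors, cultured 7 days with 4 nM rhSCF plus test compound or DMSO vehicle. Then stained with viability dye and anti-ckit APC; viable ckit-positive MCs in a fixed volume counted by flow cytometry and compared with control. Mean (SE) of three separate experiments.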

[4] = tested on: normal human lung fibroblasts (NHLFs); test: bFGF-induced fibroblast proliferation; assay type: cell-based; conditions: 100pM bFGF, 48 hours
How it was run: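 Normal human lung fibroblasts stimulated 48 h with recombinant human bFGF (100pM) plus test compound or DMSO vehicle. Proliferation measured by 3H-thymidine incorporation (counts per minute). Mean (SE) of three separate experiments.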

ckit, sequence (P10721 26-976): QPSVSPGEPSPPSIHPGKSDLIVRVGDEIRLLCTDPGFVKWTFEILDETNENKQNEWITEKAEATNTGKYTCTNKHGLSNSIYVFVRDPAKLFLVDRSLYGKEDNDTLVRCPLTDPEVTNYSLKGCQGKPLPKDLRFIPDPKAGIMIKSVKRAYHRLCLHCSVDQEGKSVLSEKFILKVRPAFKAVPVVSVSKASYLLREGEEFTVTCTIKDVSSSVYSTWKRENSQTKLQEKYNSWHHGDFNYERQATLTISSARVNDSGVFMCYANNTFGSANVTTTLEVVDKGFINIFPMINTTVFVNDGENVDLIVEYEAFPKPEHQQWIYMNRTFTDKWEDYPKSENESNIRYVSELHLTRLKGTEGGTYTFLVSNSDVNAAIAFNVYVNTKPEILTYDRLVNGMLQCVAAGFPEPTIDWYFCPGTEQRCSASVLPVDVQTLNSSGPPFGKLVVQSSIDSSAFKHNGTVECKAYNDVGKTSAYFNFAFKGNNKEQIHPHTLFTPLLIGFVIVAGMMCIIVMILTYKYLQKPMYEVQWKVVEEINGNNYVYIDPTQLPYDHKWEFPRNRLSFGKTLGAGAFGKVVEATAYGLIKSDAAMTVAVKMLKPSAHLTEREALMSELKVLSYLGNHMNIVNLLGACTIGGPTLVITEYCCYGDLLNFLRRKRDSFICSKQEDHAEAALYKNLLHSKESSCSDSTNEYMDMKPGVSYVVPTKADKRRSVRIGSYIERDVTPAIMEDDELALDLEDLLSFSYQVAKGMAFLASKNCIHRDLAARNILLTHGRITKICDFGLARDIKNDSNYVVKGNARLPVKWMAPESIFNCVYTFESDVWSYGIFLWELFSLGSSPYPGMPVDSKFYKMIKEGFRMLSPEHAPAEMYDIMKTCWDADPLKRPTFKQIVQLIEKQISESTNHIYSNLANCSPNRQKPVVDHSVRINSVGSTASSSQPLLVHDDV

Structure (SMILES)	extent of inhibition of ckit phosphorylation (in words) (ckit)	effect on bleomycin-induced increase in lung MCs (number per area lung) (rat bleomycin model; day 0-13, read-out day 14, 60 mg/kg)	effect on collagen (col1a1) mRNA expression in lung (rat bleomycin model; day 14)	effect on fibronectin (fn1) mRNA expression in lung (rat bleomycin model; day 14)	effect on collagen content by Masson's trichrome (MTC) (rat bleomycin model; day 14, 60 mg/kg)	effect on histamine levels in lung homogenates (rat bleomycin model; day 14, 60 mg/kg)	effect on lung hydroxyproline levels (rat bleomycin model; day 14, 60 mg/kg)	effect on high tissue density frequency (HDFm) in lung parenchyma (rat bleomycin model; day 14, vs bleomycin vehicle control, 60 mg/kg)	effect on fibroblast-mediated MC survival (in words) [1]	Cmax [2] [µM]	pIC50 (CCL2 release from CBMCs)	effect on rhSCF-mediated MC survival (in words) [3]	effect on bFGF-mediated fibroblast proliferation (in words) [4]
COC(=O)c1ccc2c(c1)NC(=O)/C2=C(\Nc1ccc(N(C)C(=O)CN2CCN(C)CC2)cc1)c1ccccc1 [nintedanib]	fully inhibited	ablated; also recorded: inhibited	no significant effect	no significant effect	trend towards decreased collagen; also recorded: not statistically significant	reduction in the levels of histamine in lung homogenates, although this did not reach statistical significance	no significant effect	significantly decreased; also recorded: inhibited	inhibited survival	0.07	7.91	–	–
Cc1ccc(=O)n(-c2ccccc2)c1 [pirfenidone]	–	–	–	–	–	–	–	–	–	–	–	no impact	no impact
